Assay results as given in ChEMBL document CHEMBL1135797, “Carbonic anhydrase activators: high affinity isozymes I, II, and IV activators, incorporating a beta-alanyl-histidine scaffold” (2002).

What was measured:
Homo sapiens [1] = organism: Homo sapiens; assay: (§1) Ex vivo carbonic anhydrase activation after 30 min incubation of human erythrocytes with 5 uM activator Histamine; format: functional
Method in brief: (§2)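 Freshly isolated human blood washed in Tris buffer (pH 7.40, 5 mM), erythrocytes incubated with 5 µM activator solution at 37 °C with gentle stirring; cells washed three times to remove unbound compound, lysed in distilled water, centrifuged; CA activity of lysate measured by 4-nitrophenyl acetate esterase assay (400 nm, pH 7.40, 25 °C). Untreated cells taken as 100%.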

Homo sapiens [2] = organism: Homo sapiens; assay: (§3) Ex vivo carbonic anhydrase activation after 60 min incubation of human erythrocytes with 5 uM activator Histamine; format: functional; method in brief: as §2
[3] = biological target: Carbonic anhydrase 1 (Homo sapiens) (UniProt P00915); assay: In vitro carbonic anhydrase activation in human cloned Carbonic anhydrase I (hCA I)
Carbonic anhydrase 1 (Homo sapiens), sequence (P00915 2-261 limits assumed): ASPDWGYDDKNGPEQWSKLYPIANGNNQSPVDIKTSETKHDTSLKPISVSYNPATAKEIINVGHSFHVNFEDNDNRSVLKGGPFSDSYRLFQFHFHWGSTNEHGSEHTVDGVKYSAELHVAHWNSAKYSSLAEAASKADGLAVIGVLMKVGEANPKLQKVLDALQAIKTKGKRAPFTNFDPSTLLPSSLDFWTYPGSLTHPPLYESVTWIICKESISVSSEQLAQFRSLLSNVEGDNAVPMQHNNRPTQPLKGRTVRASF

[4] = biological target: Carbonic anhydrase 2 (Homo sapiens) (UniProt P00918); assay: In vitro carbonic anhydrase activation in human cloned Carbonic anhydrase II (hCA II)
[5] = biological target: T1, Carbonic anhydrase 4 (Bos taurus) (UniProt Q95323); assay: In vitro carbonic anhydrase IV activation in bovine lung microsomes.; settings: Microsome
T1 sequence (whole entry): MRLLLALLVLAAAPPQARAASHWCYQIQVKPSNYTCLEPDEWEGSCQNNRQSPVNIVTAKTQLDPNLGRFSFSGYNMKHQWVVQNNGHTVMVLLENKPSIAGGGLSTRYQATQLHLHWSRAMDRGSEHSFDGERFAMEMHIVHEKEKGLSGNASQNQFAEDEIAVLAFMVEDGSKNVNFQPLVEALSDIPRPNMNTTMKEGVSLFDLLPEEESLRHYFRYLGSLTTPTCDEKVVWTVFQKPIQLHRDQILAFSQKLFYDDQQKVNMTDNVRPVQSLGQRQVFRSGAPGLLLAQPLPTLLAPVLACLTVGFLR
Method in brief: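 CA IV isolated from bovine lung microsomes and quantified by ethoxzolamide titration; used at 39 nM. 4-Nitrophenyl acetate hydrolysis initial rates followed at 400 nm, 25 °C, pH 7.40, substrate 2×10-2 to 1×10^-6 M. Activator preincubated with enzyme 15 min at room temperature. Dilutions down to 0.1 nM. Non-enzymatic rate subtracted. KA given as mean of at least three determinations.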

Homo sapiens [6] = organism: Homo sapiens; assay: as §3; format: functional; remark: listed apart in the source
Method in brief: (§4)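 Fresh human blood washed repeatedly with 5 mM Tris pH 7.40 and centrifuged; erythrocytes incubated with 5 µM activator at 37 °C with gentle stirring. Cells washed three times with buffer to remove unbound compound, lysed in distilled water and centrifuged. Lysate CA activity measured by 4-nitrophenyl acetate esterase assay at 400 nm. Buffer-only cells set as 100%.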

Homo sapiens [7] = organism: Homo sapiens; assay: as §1; format: functional; method in brief: as §4; remark: listed apart in the source

KA [3] [µM]	KA [4] [µM]	KA [5] [µM]	SMILES	CA (Homo sapiens [1]) [%]	CA (Homo sapiens [2]) [%]	CA (Homo sapiens [6]) [%]	CA (Homo sapiens [7]) [%]
0.004	0.02	0.008	Cc1ccccc1S(=O)(=O)NC(=O)NCCC(=O)N[C@@H](Cc1c[nH]cn1)C(=O)NCCC(=O)N[C@@H](Cc1c[nH]cn1)C(=O)O	236	267	–	–
0.03	0.7	0.5	Cc1ccccc1S(=O)(=O)NC(=O)N[C@@H](Cc1c[nH]cn1)C(=O)NCCC(=O)N[C@@H](Cc1c[nH]cn1)C(=O)O	–	–	211	180

SMILES	KA [3] [µM]	KA [4] [µM]	KA [5] [µM]	CA (Homo sapiens [1]) [%]	CA (Homo sapiens [2]) [%]	CA (Homo sapiens [6]) [%]	CA (Homo sapiens [7]) [%]
NCCc1c[nH]cn1 [HISTAMINE]	2	–	–	121	130	–	–
